# Key:
# Jurkat = experiment: Cytotoxicity against human Jurkat cells assessed as reduction in cell viability at 100 uM measured after 48 hrs by WST-1 assay; format: toxicity, cell-based
# Method in brief: (§1)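 Cells kept at 37 °C in humidified 5% CO2, adherent lines under 10 passages, suspension lines under 20, exponential phase. Seeded at 1–50 × 10^3 cells per well, settled overnight, then a single 48 h exposure at 100 μM final. WST-1 read at 440 nm. Proliferation given as % of 0.1% DMSO mock control, mean of three independent experiments.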
# MOLT-4 = experiment: Cytotoxicity against human MOLT-4 cells assessed as reduction in cell viability at 100 uM measured after 48 hrs by WST-1 assay; format: toxicity, cell-based; conditions: molt-4, 48 h; method in brief: as §1
# A549 = experiment: Cytotoxicity against human A549 cells assessed as reduction in cell viability at 100 uM measured after 48 hrs by WST-1 assay; format: toxicity, cell-based; conditions: a549, 48 h; method in brief: as §1
# HT-29 = experiment: Cytotoxicity against human HT-29 cells assessed as reduction in cell viability at 100 uM measured after 48 hrs by WST-1 assay; format: toxicity, cell-based; conditions: ht-29, 48 h; method in brief: as §1
# PANC-1 = experiment: Cytotoxicity against human PANC-1 cells assessed as reduction in cell viability at 100 uM measured after 48 hrs by WST-1 assay; format: toxicity, cell-based; conditions: panc-1, 48 h; method in brief: as §1
# MCF7 = experiment: Cytotoxicity against human MCF7 cells assessed as reduction in cell viability at 100 uM measured after 48 hrs by WST-1 assay; format: toxicity, cell-based; conditions: mcf7, 48 h; method in brief: as §1
# SAOS-2 = experiment: Cytotoxicity against human SAOS-2 cells assessed as reduction in cell viability at 100 uM measured after 48 hrs by WST-1 assay; format: toxicity, cell-based; conditions: saos-2, 48 h; method in brief: as §1
# MRC5 = experiment: Cytotoxicity against human MRC5 cells assessed as reduction in cell viability at 100 uM measured after 48 hrs by WST-1 assay; format: toxicity, cell-based; conditions: mrc5, 48 h; method in brief: as §1
# [1] = Cytotoxicity against human PBMC assessed as optimal non-toxic concentration required to show >=90 to 100% cell viability measured after 48 hrs by MTS assay; format: toxicity, cell-based; conditions: read-out: Activity
# Method in brief: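 PBMCs from a healthy donor were isolated on Histopaque-1077 and cultured in RPMI 1640 with 20% inactivated FBS. About 5×10^4 cells per well were exposed 48 h at 37 °C, 5% CO2 to 10–1000 μM. MTS was added 4 h before reading at 490 nm, blank subtracted, untreated control set to 100%. Concentration taken as viability ≥90% and not below control (P 0.05), mean of ≥3 measurements.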
# [2] = Cytotoxicity against human PBMC assessed as reduction in cell viability at 20 uM measured after 48 hrs by MTS assay; format: toxicity, cell-based
# Method in brief: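 PBMCs isolated from whole blood of a healthy donor by Histopaque-1077 density centrifugation, cultured in RPMI 1640 GlutaMAX with 20% inactivated FBS and penicillin/streptomycin. About 5×10^4 cells/well exposed to 10–1000 μM for 48 h at 37 °C, 5% CO2. MTS added 4 h before reading absorbance at 490 nm, cell-free medium blank subtracted. Untreated control set as 100%; mean of ≥3 independent measurements.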
# Blood = experiment: Radioprotective activity against 3 Gy gamma radiation-induced DNA damage in human whole blood assessed as reduction in number of dicentric chromosomes per cell by measuring radioprotection factor at 1000 uM preincubated for 1 hr followed by 3 Gy gamma irradiation and measured after 48 hrs by giemsa staining based microscopic analysis relative to control; format: functional; conditions: time 49 hrs
# Method in brief: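 Heparinized whole blood from healthy male donors, 60 min compound pre-exposure, then single 3 Gy 60Co gamma dose at 0.6 Gy/min. After 30 min at 37 °C, cultured in RPMI 1640 with 20% FBS and 2% PHA. Colcemid 0.25 μg/ml added at 48 h, harvest at 50 h, KCl hypotonic, methanol:acetic acid fixation, 5% Giemsa. Automated metaphase scoring. RF = […].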
Compound,Activity (Jurkat),Activity (MOLT-4),Activity (A549),Activity (HT-29),Activity (PANC-1),Activity (MCF7),Activity (SAOS-2),Activity (MRC5),MNTC at 48 h [1] [µM],Activity [2],PI (Blood)
OCCN1CCN(CC(O)COc2cc(Cl)c(Cl)cc2Cl)CC1 (stereo not drawn),Toxic,Toxic,Toxic,Toxic,Toxic,Toxic,Toxic,Toxic,–,–,–
O=[N+]([O-])c1cc(OCC(O)CN2CCN(CCO)CC2)ccc1Cl (stereo not drawn),Non-Toxic,Non-Toxic,Non-Toxic,Non-Toxic,Non-Toxic,Non-Toxic,Non-Toxic,Non-Toxic,200,–,–
COc1ccc(OCC(O)CN2CCN(CCO)CC2)c([N+](=O)[O-])c1 (stereo not drawn),Non-Toxic,Non-Toxic,Non-Toxic,Non-Toxic,Non-Toxic,Non-Toxic,Non-Toxic,Non-Toxic,500,–,–
O=[N+]([O-])c1ccc(OCC(O)CN2CCN(CCO)CC2)c(F)c1 (stereo not drawn),Non-Toxic,Non-Toxic,Non-Toxic,Non-Toxic,Non-Toxic,Non-Toxic,Non-Toxic,Non-Toxic,500,–,–
OCCN1CCN(CC(O)COc2cccc(Cl)c2)CC1 (stereo not drawn),Non-Toxic,Non-Toxic,Non-Toxic,Non-Toxic,Non-Toxic,Non-Toxic,Non-Toxic,Non-Toxic,500,–,–
NCCCNCCSP(=O)(O)O [AMIFOSTINE],–,–,–,–,–,–,–,–,10,Toxic,–
OCCN1CCN(CC(O)COc2ccc(F)cc2)CC1 (stereo not drawn),Non-Toxic,Non-Toxic,Non-Toxic,Non-Toxic,Non-Toxic,Non-Toxic,Non-Toxic,Non-Toxic,1000,–,1.53
COc1cc([N+](=O)[O-])ccc1OCC(O)CN1CCN(CCO)CC1 (stereo not drawn),Non-Toxic,Non-Toxic,Non-Toxic,Non-Toxic,Non-Toxic,Non-Toxic,Non-Toxic,Non-Toxic,500,–,–
OCCN1CCN(CC(O)COc2ccc(Oc3ccc(F)cc3)cc2)CC1 (stereo not drawn),Toxic,Toxic,Toxic,Toxic,Toxic,Toxic,Toxic,Toxic,–,–,–

# From ChEMBL document CHEMBL5584326, “Second-generation piperazine derivatives as promising radiation countermeasures” (RSC Med Chem, 2024)
